Laboratory results published in ChEMBL document CHEMBL4382209, “Comparison between porphin, chlorin and bacteriochlorin derivatives for photodynamic therapy: Synthesis, photophysical properties, and biological activity” (Eur J Med Chem, 2018).
Activity calls are given as the source filed them. No cut-off for these calls is given here.

Assays:
[1] = Induction of singlet oxygen generation assessed as singlet oxygen quantum yield by measuring DPBF chemical oxidation in DMF solution incubated up to 8 mins at 5 mW/cm2 laser irradiation by UV-Vis spectrophotometry; assay type: functional
[2] = Dark toxicity in human ECA109 cells assessed as cell survival at 20 uM after 24 hrs by MTT assay relative to control; assay type: cell-based, ECa-109; details: read-out: Survival
Procedure, shortened: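 Eca-109 human esophageal carcinoma cells in RPMI-1640 with 10% FBS, trypsinised and seeded at 5×10^4 cells per well, attached for 24 h. Photosensitiser in medium (0 to 60 μM) was taken up for 24 h and the cells were not irradiated. Viability was read by MTT colorimetric assay 24 h after treatment.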

[3] = Dark toxicity in human ECA109 cells assessed as decrease in cell viability after 24 hrs by MTT assay; assay type: cell-based, ECa-109
ECa-109 cell line [4] = experiment: Phototoxicity against human ECA109 cells assessed as decrease in cell viability after 24 hrs at 16 J/cm2 irradiation by MTT assay; assay type: functional, cell-based; details: ECa-109, light or radiation study
Procedure, shortened: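 Eca-109 cells (5×10^4/well, attached for 24 h) took up compound (0–16 μM) for 24 h. They were washed with PBS and irradiated with Nd:YAG laser at 16 J/cm²: 635 nm for porphins, 650 nm for chlorins, 730 nm for bacteriochlorins. MTT viability was read 24 h later, and IC50 was derived.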

[5] = Induction of singlet oxygen generation assessed as singlet oxygen quantum yield by measuring DPBF chemical oxidation in DMF solution incubated up to 4 mins at 5 mW/cm2 laser irradiation by UV-Vis spectrophotometry; assay type: functional
[6] = Induction of singlet oxygen generation assessed as singlet oxygen quantum yield by measuring DPBF chemical oxidation in DMF solution incubated up to 5 mins at 5 mW/cm2 laser irradiation by UV-Vis spectrophotometry; assay type: functional
ECa-109 cell line [7] = experiment: Antitumor activity against human ECA109 cells xenografted in BALB/c nude mouse assessed as tumor size at 5 mg/kg, iv treated for 24 hrs before 120 J/cm2 laser light irradiation for 5 mins and measured every other day up to 14 days (reference value: 785 +/- 37 mm3); assay type: functional
Procedure, shortened: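 Eca-109 s.c. xenografts (5×10^6 cells, right forelimb) were grown in female BALB/c nude mice to ~100 mm³. Compound 5 mg/kg in 0.2 mL went i.v. into the tail vein. At 24 h, restrained unanaesthetised mice got 730 nm laser at 120 J/cm² to the tumour. Controls received no PS or light; 6 mice/group. Volume LW²/2 was taken every two days for 14 days.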

ECa-109 cell line [8] = experiment: Antitumor activity against human ECA109 cells xenografted in BALB/c nude mouse assessed as tumor size at 5 mg/kg, iv measured every other day up to 14 days; assay type: functional, organism-based
Procedure, shortened: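 Four-week-old female BALB/c nude mice were given 5×10^6 Eca-109 cells s.c. in PBS into the right forelimb. At about 100 mm³ (~14 days), the compound was given at 5 mg/kg in 0.2 mL via the lateral tail vein, with no irradiation; 6 mice/group. Orthogonal L and W were measured every two days for 14 days, and V = LW²/2.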

[9] = Drug uptake in lysosomes of human ECA109 cells at 10 uM after 4 hrs by Lyso Blue dye-based confocal fluorescence microscopic method; assay type: ADME, subcellular, Lysosome; details: eca-109, 4 h
Procedure, shortened: (§1)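 Eca-109 cells were plated on poly-L-lysine-coated coverslips at 1×10^5 cells/mL. After 24 h, they took up 10 μM compound in the dark for 4 h at 37 °C. They were stained with Mito-tracker Green or Lyso-Blue for 20 min at 37 °C, rinsed, and fixed in 4% paraformaldehyde at 4 °C for 30 min. Confocal imaging used sequential scans, exciting at 490 nm (Mito), 373 nm (Lyso, PS).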

[10] = Drug uptake in mitochondria of human ECA109 cells at 10 uM after 4 hrs by Mito Tracker green dye-based confocal fluorescence microscopic method; assay type: ADME; details: eca-109, 4 h; procedure, shortened: as §1

COc1ccc(-c2c3nc(cc4ccc([nH]4)c(-c4ccc(OC)c(OCCCC(=O)O)c4)c4nc(cc5ccc2[nH]5)CC4)C=C3)cc1OCCCC(=O)O
DPBF oxidation rate constant [1]: 19.8 ×10⁻² k/min | viability at 24 h, 20 µM [2]: 80% | IC50 at 24 h [3]: > 300 µM | IC50 (ECa-109 cell line [4]): 2.83 µM

COc1ccc(-c2c3nc(cc4ccc([nH]4)c(-c4ccc(OC)c(OCCCC(=O)O)c4)c4nc(cc5ccc2[nH]5)CC4)CC3)cc1OCCCC(=O)O
viability at 24 h, 20 µM [2]: 80% | Activity [5]: 48.6 ×10⁻² k/min | IC50 at 24 h [3]: > 300 µM | IC50 (ECa-109 cell line [4]): 2.47 µM

O=C(O)CCCOc1cccc(-c2c3nc(cc4ccc([nH]4)c(-c4cccc(OCCCC(=O)O)c4)c4nc(cc5ccc2[nH]5)CC4)C=C3)c1
DPBF oxidation rate constant [1]: 24.9 ×10⁻² k/min | viability at 24 h, 20 µM [2]: 80% | IC50 at 24 h [3]: > 300 µM | IC50 (ECa-109 cell line [4]): 2.65 µM

O=C(O)CCCOc1cccc(-c2c3nc(cc4ccc([nH]4)c(-c4cccc(OCCCC(=O)O)c4)c4nc(cc5ccc2[nH]5)CC4)CC3)c1
Activity [6]: 69.1 ×10⁻² k/min | Activity (ECa-109 cell line [7]): 126 mm3 | Activity (ECa-109 cell line [8]): inactive | viability at 24 h, 20 µM [2]: 80% | IC50 at 24 h [3]: > 500 µM | IC50 (ECa-109 cell line [4]): 2.43 µM | Drug uptake [9]: Active | Drug uptake [10]: Active

O=C(O)CCCOc1cccc(-c2c3nc(cc4ccc([nH]4)c(-c4cccc(OCCCC(=O)O)c4)c4nc(cc5ccc2[nH]5)C=C4)C=C3)c1
DPBF oxidation rate constant [1]: 1.93 ×10⁻² k/min | viability at 24 h, 20 µM [2]: 80% | IC50 at 24 h [3]: 271 µM | IC50 (ECa-109 cell line [4]): 8.19 µM

COc1ccc(-c2c3nc(cc4ccc([nH]4)c(-c4ccc(OC)c(OCC(=O)O)c4)c4nc(cc5ccc2[nH]5)C=C4)C=C3)cc1OCC(=O)O
DPBF oxidation rate constant [1]: 2.41 ×10⁻² k/min | viability at 24 h, 20 µM [2]: 80% | IC50 at 24 h [3]: 158 µM | IC50 (ECa-109 cell line [4]): 12.5 µM

COc1ccc(-c2c3nc(cc4ccc([nH]4)c(-c4ccc(OC)c(OCC(=O)O)c4)c4nc(cc5ccc2[nH]5)CC4)CC3)cc1OCC(=O)O
DPBF oxidation rate constant [1]: 38.7 ×10⁻² k/min | viability at 24 h, 20 µM [2]: 80% | IC50 at 24 h [3]: 187 µM | IC50 (ECa-109 cell line [4]): 3.09 µM

O=C(O)COc1cccc(-c2c3nc(cc4ccc([nH]4)c(-c4cccc(OCC(=O)O)c4)c4nc(cc5ccc2[nH]5)C=C4)C=C3)c1
DPBF oxidation rate constant [1]: 0.829 ×10⁻² k/min | viability at 24 h, 20 µM [2]: 80% | IC50 at 24 h [3]: 74.6 µM | IC50 (ECa-109 cell line [4]): 9.41 µM

COc1ccc(-c2c3nc(cc4ccc([nH]4)c(-c4ccc(OC)c(OCC(=O)O)c4)c4nc(cc5ccc2[nH]5)CC4)C=C3)cc1OCC(=O)O
DPBF oxidation rate constant [1]: 14.2 ×10⁻² k/min | viability at 24 h, 20 µM [2]: 80% | IC50 at 24 h [3]: 111 µM | IC50 (ECa-109 cell line [4]): 3.14 µM

O=C(O)COc1cccc(-c2c3nc(cc4ccc([nH]4)c(-c4cccc(OCC(=O)O)c4)c4nc(cc5ccc2[nH]5)CC4)CC3)c1
DPBF oxidation rate constant [1]: 30.9 ×10⁻² k/min | viability at 24 h, 20 µM [2]: 80% | IC50 at 24 h [3]: 162 µM | IC50 (ECa-109 cell line [4]): 2.62 µM

COc1ccc(-c2c3nc(cc4ccc([nH]4)c(-c4ccc(OC)c(OCCCC(=O)O)c4)c4nc(cc5ccc2[nH]5)C=C4)C=C3)cc1OCCCC(=O)O
DPBF oxidation rate constant [1]: 1.68 ×10⁻² k/min | viability at 24 h, 20 µM [2]: 80% | IC50 at 24 h [3]: 183 µM | IC50 (ECa-109 cell line [4]): 10.1 µM

O=C(O)COc1cccc(-c2c3nc(cc4ccc([nH]4)c(-c4cccc(OCC(=O)O)c4)c4nc(cc5ccc2[nH]5)CC4)C=C3)c1
Activity [6]: 4.06 ×10⁻² k/min | viability at 24 h, 20 µM [2]: 80% | IC50 at 24 h [3]: 91.8 µM | IC50 (ECa-109 cell line [4]): 3.31 µM
